Shown are actives, neighbours in structure and some others; about 4.2% of the full set was active somewhere.
Ins promoter up – MIN6 insulin promoter up-regulation | 190,000 compounds, 0.3% hits | z-score at 5 µM | MIN6 insulin promoter-GFP reporter, high-content imaging; stronger effect = higher value | AID 1625;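 active = z-score above 3 at 5 µM with at least 500 cells counted in the well; inconclusive = wells under 500 cells, flagged as cytotoxic or low count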
Autophagy mod – modulators of autophagy | MEF GFP-LC3 puncta imaging; test concentration mostly 10 µM | calls only at 10 µM (by protocol) | 190,000 compounds, 0.98% hits | AID 463193;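 active = percentage of spot-positive cells more than 3 SD above its plate mean, without a fluorescence outlier flag or 80% toxicity; inconclusive = no clear call, values can overlap the other calls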;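 also: spot-positive cell cutoff set from DMSO-treated cells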
Cl transport mod – modulators of human KCC2 chloride dependent transport. KCC2 cells, thallium flux FluoZin-2 fluorescence. AID 1456. B-score of Tl+ flux slope (higher = more flux/activation; lower = inhibition) at 10 µM. 190,000 compounds, 2.2% hits;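 active = thallium flux slope and its plate-corrected score both differing from the plate sample mean at a set confidence after two filtering rounds, in either direction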;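 also: slope of fluorescence scaled to starting intensity during 10 to 20 s after thallium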
WT yeast gro inh – growth inhibition of WT yeast, mitochondrial fusion screen; mitochondrial fusion phenotypic screen, WT strain; inhibition, % at 10 µM; 190,000 compounds, 2.1% hits; AID 1362; in the data active = inhibition above about 58%; tested in S. cerevisiae
SKKanGAS inh – SKKanGAS growth inhibition; 300,000 compounds, 1.3% hits; inhibition, % at 7.5 µM; S. pyogenes SKKanGAS, kanamycin growth, BacTiter-Glo, 6 h;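 active = mean replicate score, as percent of positive control median, at least 50; inconclusive = mean below 50 but one replicate at or above 50; inactive = mean and every replicate below 50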;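 also: strain carries kanamycin resistance gene driven by streptokinase promoter and grows in 40 µg/ml kanamycin; loss of luminescence reflects streptokinase promoter inhibition or plain growth inhibition; 0% = median of DMSO wells and 100% = positive control at its reference dose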
Rad51 HR inh – blocks human Rad51 in homologous recombination | hRad51 DNA strand exchange, fluorescence dequenching | inhibition, % at 10 µM | 200,000 compounds, 0.085% hits;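 active = inhibition above 40% at the single screening dose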;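 also: 0% = DMSO control wells and 100% = blanks with heterologous ssDNA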
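System: hRad51 filaments on single-stranded DNA; reagent: Fluorescein- and BHQ1-tagged 47-mer duplex; compound dosing: one concentration, 10 µM final; timing: filaments 15 min 37 °C, then compound 30 min; measured by: fluorescein emission 520 nm, excitation 485 nm; benchmarks: per-plate controls and blanks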
Starred values were filed as active, the others as inactive; i = inactive; ? = inconclusive; · = no result given; + = active, no number.

SMILES | Ins promoter up | Autophagy mod | Cl transport mod | WT yeast gro inh | SKKanGAS inh | Rad51 HR inh
Cc1ccc(-c2cc(C(F)F)n3ncc(C(=O)N4CCCc5ccccc54)c3n2)cc1 | 0.44 | i | -0.96 | -11 | 4 | -7
O=[N+]([O-])c1cc(CN2CCN(c3cccc(C(F)(F)F)c3)CC2)c2cccnc2c1O | -1.2 | i | 0.091 | 57 | 95* | 9
COc1cccc(OCCN2CCN(c3ncnc4c3cnn4-c3ccccc3)CC2)c1 | -1.1 | i | -1.7 | 59* | 21 | 4
N#C/C(=N\Nc1ccccc1)C(N)=S | -0.11 | · | 0.53 | · | 43 | -7
Cc1cnn(C(=S)NCc2ccc(Cl)cc2)c1 | · | i | 0.87 | 68* | 15 | -7
COc1cc(-c2nnc(SCc3c(F)cccc3Cl)o2)cc(OC)c1OC | -0.87 | i | 0.17 | 64* | 9 | -1
O=c1[nH][nH]c(-c2ccccc2)c1C=Nc1ccc(C(F)(F)F)cc1 | -0.06 | i | 0.39 | -1 | 8 | -2
COc1ccc(-n2cc(CNC3CCN(C)CC3)c(-c3cccc(F)c3)n2)cc1 | -1.2 | i | 1.8 | 59* | -5 | ·
C=CC(c1ccccc1)C(C(=O)c1ccccc1)N(C)C (centres undefined) | 1.2 | i | -0.52 | 1 | · | 24
CCN(CC)C(=S)SCC(=O)Nc1nc(-c2ccccc2)c(-c2ccccc2)o1 | -0.16 | i | 1.1 | 36 | 83* | 11
Cc1ccc(S(=O)(=O)N2CCC(C(=O)OCC(=O)Nc3cc(S(C)(=O)=O)ccc3Cl)CC2)cc1C | · | · | · | · | -4 | ·
Cc1nnc(NC(=O)CSc2nnc3ncccn23)s1 | · | · | · | · | -2 | ·
CC1=C(C#N)c2nc(N)c(C#N)c(C)c2/C1=C\c1ccc(OCC(=O)O)c(Cl)c1 | 0.77 | · | 1.1 | · | 13 | -16
Cc1nc2cc(C(=O)OCC(=O)NC34CC5CC(CC(C5)C3)C4)ccc2n1-c1ccccc1 | -0.1 | i | 0.0027 | 59* | 21 | 1
CCCCCCOc1ccc(NC(=O)CC2C(=O)N(CC)C(=S)N2Cc2ccco2)cc1 (centres undefined) | -1.3 | i | 0.87 | 62* | 39 | -10
COc1ccc(C(=O)C2CCCN(C(=O)c3noc4c3CCCC4)C2)cc1F (centres undefined) | -0.27 | i | -0.016 | 8 | 3 | ·
CN(C)NC(=S)Nc1cccc(C(F)(F)F)c1 | 0.18 | · | 0.2 | · | 1 | 6
CC(C)CCNC(=S)Nc1ccc(Br)cc1 | -0.49 | i | -0.11 | 68* | 11 | ·
Cc1ccc(C)c(NC(=S)NCCc2ccc(F)cc2)c1 | -1.6 | i | -2.4 | 69* | 2 | 2
COc1ccc(/C=C/C(=O)NCC(=O)N/N=C(/C)c2ccc(Cl)cc2)cc1 | · | · | · | · | -1 | ·
CC1(C)Cc2c(cnn2-c2ccccc2)C(NC(=O)CCCN2CCCC2=O)C1 (centres undefined) | · | · | · | · | 61* | ·
COc1ccc(C)cc1NC(=O)CC(NC(C)=O)c1ccccc1 (centres undefined) | 4.5* | i | 0.16 | 10 | 1 | -19
Cc1nc(-c2ccccn2)nc(SCC(=O)c2ccc(F)cc2)c1Cl | 0 | · | 1.1 | · | 85* | 29
O=C(O)c1cccc(N/N=C/C2=C(Cl)c3cc(Cl)ccc3SC2)c1 | 0.61 | i | -2.5 | 94* | 106* | -44
CC(c1ccccc1)N(CCC(c1ccccc1)C1CCOC(C)(C)C1)C(=O)c1ccco1 (centres undefined) | -0.25 | i | -2.3 | 79* | 3 | -3
SMILES | Ins promoter up | Autophagy mod | Cl transport mod | WT yeast gro inh | SKKanGAS inh | Rad51 HR inh
CC(=O)Nc1ccc(NC(=O)C(C)Sc2n[nH]c(-c3ccc(C)cc3)n2)cc1 (centres undefined) | · | · | · | · | -17 | ·
Cc1ccc(-c2nn(-c3ccccc3)cc2CSC(=N)N)cc1 | -0.56 | i | 0.95 | 81* | 8 | 7
CCCOc1ccc(S(=O)(=O)n2cc(F)c(=O)[nH]c2=O)cc1 | · | · | · | · | -4 | ·
Cc1ccc(-c2cc(C(=O)Nc3ccc(S(=O)(=O)Nc4ncccn4)cc3)[nH]n2)c(O)c1C | -0.04 | · | 0.65 | · | 5 | 16
CC1(C)CC(c2nc(-c3ccccc3)cs2)CCS1 (centres undefined) | 0.14 | i | 0.26 | 61* | -12 | -5
CCC(C)(C(=O)NC1CCCC1)N(C)C(=O)c1ccccn1 (centres undefined) | 0.31 | i | -0.37 | -12 | -12 | 0
O=C1N/C(=N/Nc2ccccc2)S/C1=C\c1ccccc1 | 3.2* | i | 0.0071 | 25 | 14 | ·
CCOc1cc(-c2nc(C)c(C(C)=O)n2O)ccc1OCC(=O)Nc1cccc(C)c1 | -0.46 | i | -0.37 | 62* | 14 | 10
O=C(OCC(=O)N1CCCC1=O)c1ccc(O)cc1O | · | · | · | · | 4 | ·
Cc1ccc2nc(-c3ccc(NC(=S)NC(=O)C(C)C)cc3)sc2c1 | 0.19 | i | -0.16 | -5 | -1 | -5
CCOC(=O)c1c(S(=O)(=O)Nc2ccc(F)cc2C)c(C)n(C)c1C | · | · | · | · | 1 | ·
CCOCCCNC(=O)c1cc2sc(Cl)cc2n1CC | 1.2 | + | -0.0071 | 13 | -9 | 1
COc1c2c(cc3ccc(=O)oc13)CCO2 | · | · | · | · | 0 | ·
Cc1cccc(/C(N)=N/OC(=O)N2c3ccccc3Sc3ccccc32)c1 | -1.4 | i | -0.51 | 67* | 10 | 1
CN(Cc1ccc(OC(F)F)cc1)Cc1nc2c(Br)cc(Br)cc2c(=O)[nH]1 | -0.62 | i | 1.3 | 70* | 62* | -5
Cc1cccc(OCCn2c(NC(=O)c3ccco3)nc3ccccc32)c1 | -1.1 | + | 1.5 | 73* | 62* | 3
Cc1ccc(-n2ncc(Br)c(Br)c2=O)cc1 | -5 | + | -3.7 | 46 | -2 | 6
CC1(C)CC(=O)C=C(NCCN2CCN(C(=S)NC3CCCCC3)CC2)C1 | -0.12 | · | -0.89 | · | -2 | 20
Cc1cc2oc(=O)cc(Cn3ncc(Cl)c(Cl)c3=O)c2cc1Cl | ? | + | · | -1 | 10 | ·
Cc1cccc2nc(CSc3ccc(Cl)cc3)cn12 | -0.63 | i | -0.47 | 73* | -8 | ·
O=C(Cc1ccccc1)N/N=C/c1cc(Br)cc(Br)c1O | · | · | · | · | 112* | ·
COc1ccccc1/C=C/C=N\N1CCN(Cc2ccccc2Cl)CC1 | · | i | -0.55 | 63* | 1 | ·
Cc1csc(SC(C)c2nc3scc(-c4ccccc4)c3c(=O)[nH]2)n1 (centres undefined) | -0.56 | · | 0.34 | · | -8 | 40*
Cc1cccc(/C=N/NC(=O)c2cc(Br)ccc2O)n1 | · | · | · | · | 40 | ·
Cc1cc(C)n(-c2nc3c(c(=O)[nH]c(=O)n3C)n2Cc2ccc(F)cc2)n1 | 1.2 | i | 1.1 | 8 | -8 | 66*

Screening results (PubChem)
